Legend:
[1] = Metabolic stability in rat liver microsomes assessed as parent compound remaining; assay type: ADME, microsome
[2] = Fraction unbound in mouse plasma; assay type: ADME, cell-free
[3] = Fraction unbound in rat plasma; assay type: ADME, cell-free
[4] = Tmax in Balb/C mouse at 10 mg/kg, po qd; assay type: ADME, organism-based; settings: in vivo
Procedure, shortened: (§1)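 Compound given orally to mice. Plasma levels were followed over time, and Cmax, Tmax and AUC0–24 were taken from the plasma concentration–time profile.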

[5] = Metabolic stability in human liver microsomes assessed as parent compound remaining; assay type: ADME, microsome
[6] = Metabolic stability in mouse liver microsomes assessed as parent compound remaining; assay type: ADME, microsome
[7] = Fraction unbound in human plasma; assay type: ADME, cell-free
[8] = AUC (0 to 24 hrs) in Balb/C mouse at 10 mg/kg, po qd; assay type: ADME, organism-based; parameters: time < 24 hr, dose 10 mg/kg, route oral; settings: in vivo; procedure, shortened: as §1
Mus musculus = assay: Toxicity in C57/BL6 mouse xenografted with mouse MC38 cells assessed as body weight loss at 25 to 50 mg/kg, po qd for 28 days measured twice weekly; assay type: organism-based; settings: in vivo, 672 h
Procedure, shortened: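 Nine C57/BL6 mice per group were injected subcutaneously with 1 × 10^6 MC38 cells. Tumors were measured on day 6, then mice were randomized. Compound was given orally every day for 28 days, alone or with anti-PD-1 antibody (IP every 4 days, three doses). Tumor volumes were measured twice weekly, and body weight loss (>5%) was monitored.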

[9] = Cmax in Balb/C mouse at 10 mg/kg, po qd; assay type: ADME, organism-based; parameters: dose 10 mg/kg, route oral; settings: in vivo; procedure, shortened: as §1
[10] = Cmax in Balb/C mouse at 50 mg/kg, po bid; assay type: ADME, organism-based; parameters: dose 50 mg/kg, route oral; settings: in vivo; procedure, shortened: as §1
[11] = Tmax in Balb/C mouse at 50 mg/kg, po bid; assay type: ADME, organism-based; settings: in vivo; procedure, shortened: as §1
[12] = AUC (0 to 24 hrs) in Balb/C mouse at 50 mg/kg, po bid; assay type: ADME, organism-based; parameters: time < 24 hr, dose 50 mg/kg, route oral; settings: in vivo; procedure, shortened: as §1

| Stability [1] | fraction unbound [2] | fraction unbound [3] | Tmax [4] | Stability [5] | Stability [6] | fraction unbound [7] | AUC at 24 h [8] | Cmax [9] | Cmax [10] | Tmax [11] | AUC at 24 h [12] | SMILES | Activity (Mus musculus) |
| --- | --- | --- | --- | --- | --- | --- | --- | --- | --- | --- | --- | --- | --- |
| 89% | 0.12 | 0.25 | 1 h | 96% | 74% | 0.24 | 19.5 µM·h | 5.3 µM |  |  |  | [2H]C([2H])([2H])Oc1ccc(-c2c(-c3ccnc(NC(C)=O)c3)[nH]c3cccnc23)nc1 | < 5% |
| 85% | 0.05 | 0.18 |  | 60% | 66% | 0.09 |  |  | 7.4 µM | 1 h | 14.1 µM·h | CC(=O)Nc1cc(-c2[nH]c3cccnc3c2-c2cccc(C(F)F)n2)ccn1 |  |
